According to ChEMBL document CHEMBL1125014, “Synthesis and structure-activity relationships of new 9-N-alkyl derivatives of 9(S)-erythromycylamine” (1990):
In brackets after ≈: the same amount, converted by molar mass.

Assays:
Format in all cases: functional
[1] = system: Streptococcus pyogenes; test: MIC value measured against streptococcus pyogenes C203
[2] = system: Streptococcus pyogenes; test: Effective dose against mice infected with streptococcus pyogenes after peroral administration (in vivo); conditions: in Mus musculus, po
[3] = system: Staphylococcus aureus; test: MIC value measured against staphylococcus aureus X1
[4] = system: Streptococcus pneumoniae; test: Effective dose against mice infected with streptococcus pneumoniae after peroral administration (in vivo); conditions: in Mus musculus, po
[5] = system: Staphylococcus epidermidis; test: microbe, parasite or virus in culture
[6] = system: Staphylococcus aureus; test: Effective dose against mice infected with Staphylococcus aureus after peroral administration (in vivo); conditions: in Mus musculus, po
[7] = system: Haemophilus influenzae; test: MIC value was measured against haemophilus influenzae CL
[8] = system: Streptococcus pneumoniae; test: MIC value measured against streptococcus pneumoniae Park1
[9] = system: Haemophilus influenzae; test: MIC value was measured against haemophilus influenzae.
Method in brief: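 Susceptibility determined by standard agar-dilution method against a panel of bacterial strains.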

Row | Structure (SMILES) | MIC [1] [µg/mL] | ED50 [2] [mg/kg] | MIC [3] [µg/mL] | ED50 [4] [mg/kg] | MIC [5] [µg/mL] | ED50 [6] [mg/kg] | MIC [7] [µg/mL] | MIC [8] [µg/mL] | MIC [9] [µg/mL]
1 | CCCCCCCCN[C@@H]1[C@H](C)[C@@H](O)[C@](C)(O)[C@@H](CC)OC(=O)[C@H](C)[C@@H](OC2CC(C)(OC)C(O)C(C)O2)[C@H](C)[C@@H](OC2OC(C)CC(N(C)C)C2O)[C@](C)(O)C[C@H]1C (some centres not stated) | 0.015 (≈ 0.0177 µM) | 23 | 0.5 (≈ 0.59 µM) | 46 | 0.25 (≈ 0.295 µM) | > 50 | 1 (≈ 1.18 µM) | 0.015 (≈ 0.0177 µM) | 1 (≈ 1.18 µM)
2 | CC[C@H]1OC(=O)[C@H](C)[C@@H](OC2CC(C)(OC)C(O)C(C)O2)[C@H](C)[C@@H](OC2OC(C)CC(N(C)C)C2O)[C@](C)(O)C[C@@H](C)[C@H](NC(C)C)[C@H](C)[C@@H](O)[C@]1(C)O (some centres not stated) | 0.25 (≈ 0.322 µM) | 13 | 1 (≈ 1.29 µM) | 13 | 0.5 (≈ 0.643 µM) | 32 | 2 (≈ 2.57 µM) | 0.12 (≈ 0.154 µM) | 2 (≈ 2.57 µM)
3 | CC[C@H]1OC(=O)[C@H](C)[C@@H](OC2CC(C)(OC)C(O)C(C)O2)[C@H](C)[C@@H](OC2OC(C)CC(N(C)C)C2O)[C@](C)(O)C[C@@H](C)[C@H](N(C)C2CCCCC2)[C@H](C)[C@@H](O)[C@]1(C)O (some centres not stated) | 1 (≈ 1.2 µM) | > 50 | 16 (≈ 19.3 µM) | > 50 | 8 (≈ 9.63 µM) | > 50 | 32 (≈ 38.5 µM) | 0.12 (≈ 0.144 µM) | 32 (≈ 38.5 µM)
4 | CCCCCN[C@@H]1[C@H](C)[C@@H](O)[C@](C)(O)[C@@H](CC)OC(=O)[C@H](C)[C@@H](OC2CC(C)(OC)C(O)C(C)O2)[C@H](C)[C@@H](OC2OC(C)CC(N(C)C)C2O)[C@](C)(O)C[C@H]1C (some centres not stated) | 0.06 (≈ 0.0745 µM) | 9 | 0.5 (≈ 0.621 µM) | 14 | 0.5 (≈ 0.621 µM) | 25 | 1 (≈ 1.24 µM) | 0.015 (≈ 0.0186 µM) | 1 (≈ 1.24 µM)
5 | CC[C@H]1OC(=O)[C@H](C)[C@@H](OC2CC(C)(OC)C(O)C(C)O2)[C@H](C)[C@@H](OC2OC(C)CC(N(C)C)C2O)[C@](C)(O)C[C@@H](C)[C@H](NCCCC#N)[C@H](C)[C@@H](O)[C@]1(C)O (some centres not stated) | 1 (≈ 1.25 µM) | 21 | 1 (≈ 1.25 µM) | 29 | 1 (≈ 1.25 µM) | 36 | 2 (≈ 2.49 µM) | – | 2 (≈ 2.49 µM)
6 | CC[C@H]1OC(=O)[C@H](C)[C@@H](OC2CC(C)(OC)C(O)C(C)O2)[C@H](C)[C@@H](OC2OC(C)CC(N(C)C)C2O)[C@](C)(O)C[C@@H](C)[C@H](NCCC(C)C)[C@H](C)[C@@H](O)[C@]1(C)O (some centres not stated) | 0.06 (≈ 0.0745 µM) | 9 | 1 (≈ 1.24 µM) | 11 | 0.25 (≈ 0.311 µM) | 13 | 1 (≈ 1.24 µM) | 0.03 (≈ 0.0373 µM) | 1 (≈ 1.24 µM)
7 | CCN[C@@H]1[C@H](C)[C@@H](O)[C@](C)(O)[C@@H](CC)OC(=O)[C@H](C)[C@@H](OC2CC(C)(OC)C(O)C(C)O2)[C@H](C)[C@@H](OC2OC(C)CC(N(C)C)C2O)[C@](C)(O)C[C@H]1C (some centres not stated) | 0.12 (≈ 0.157 µM) | 13 | 1 (≈ 1.31 µM) | 13 | 1 (≈ 1.31 µM) | 23 | 1 (≈ 1.31 µM) | 0.03 (≈ 0.0393 µM) | 1 (≈ 1.31 µM)
8 | CCCCCCCN[C@@H]1[C@H](C)[C@@H](O)[C@](C)(O)[C@@H](CC)OC(=O)[C@H](C)[C@@H](OC2CC(C)(OC)C(O)C(C)O2)[C@H](C)[C@@H](OC2OC(C)CC(N(C)C)C2O)[C@](C)(O)C[C@H]1C (some centres not stated) | 0.015 (≈ 0.018 µM) | 31 | 0.25 (≈ 0.3 µM) | 33 | 0.25 (≈ 0.3 µM) | > 50 | 1 (≈ 1.2 µM) | 0.015 (≈ 0.018 µM) | 1 (≈ 1.2 µM)
9 | CC[C@H]1OC(=O)[C@H](C)[C@@H](OC2CC(C)(OC)C(O)C(C)O2)[C@H](C)[C@@H](OC2OC(C)CC(N(C)C)C2O)[C@](C)(O)C[C@@H](C)[C@H](NC)[C@H](C)[C@@H](O)[C@]1(C)O (some centres not stated) | 0.06 (≈ 0.0801 µM) | 21 | 1 (≈ 1.34 µM) | 35 | 0.25 (≈ 0.334 µM) | 44 | 0.5 (≈ 0.668 µM) | – | 0.5 (≈ 0.668 µM)
10 | C=CCCCCCCCCCN[C@@H]1[C@H](C)[C@@H](O)[C@](C)(O)[C@@H](CC)OC(=O)[C@H](C)[C@@H](OC2CC(C)(OC)C(O)C(C)O2)[C@H](C)[C@@H](OC2OC(C)CC(N(C)C)C2O)[C@](C)(O)C[C@H]1C (some centres not stated) | 1 (≈ 1.13 µM) | – | 2 (≈ 2.25 µM) | – | 1 (≈ 1.13 µM) | – | 2 (≈ 2.25 µM) | – | 2 (≈ 2.25 µM)
11 | CC[C@H]1OC(=O)[C@H](C)[C@@H](OC2CC(C)(OC)C(O)C(C)O2)[C@H](C)[C@@H](OC2OC(C)CC(N(C)C)C2O)[C@](C)(O)C[C@@H](C)[C@H](NCC2CCCCCCC2)[C@H](C)[C@@H](O)[C@]1(C)O (some centres not stated) | 0.06 (≈ 0.0698 µM) | – | 1 (≈ 1.16 µM) | – | 0.5 (≈ 0.582 µM) | – | – | – | –
12 | CCCCCCN[C@@H]1[C@H](C)[C@@H](O)[C@](C)(O)[C@@H](CC)OC(=O)[C@H](C)[C@@H](OC2CC(C)(OC)C(O)C(C)O2)[C@H](C)[C@@H](OC2OC(C)CC(N(C)C)C2O)[C@](C)(O)C[C@H]1C (some centres not stated) | 0.12 (≈ 0.146 µM) | 18 | 1 (≈ 1.22 µM) | 14 | 0.25 (≈ 0.305 µM) | 39 | 4 (≈ 4.88 µM) | 0.008 (≈ 0.00977 µM) | 4 (≈ 4.88 µM)
13 | CC[C@H]1OC(=O)[C@H](C)[C@@H](OC2CC(C)(OC)C(O)C(C)O2)[C@H](C)[C@@H](OC2OC(C)CC(N(C)C)C2O)[C@](C)(O)C[C@@H](C)[C@H](NC(C)CCCN(CC)CC)[C@H](C)[C@@H](O)[C@]1(C)O (some centres not stated) | 0.5 (≈ 0.571 µM) | 31 | 2 (≈ 2.28 µM) | 18 | 2 (≈ 2.28 µM) | 41 | 8 (≈ 9.13 µM) | 0.5 (≈ 0.571 µM) | 8 (≈ 9.13 µM)
14 | CCCCCCCCCCN[C@@H]1[C@H](C)[C@@H](O)[C@](C)(O)[C@@H](CC)OC(=O)[C@H](C)[C@@H](OC2CC(C)(OC)C(O)C(C)O2)[C@H](C)[C@@H](OC2OC(C)CC(N(C)C)C2O)[C@](C)(O)C[C@H]1C (some centres not stated) | 0.015 (≈ 0.0171 µM) | > 50 | 1 (≈ 1.14 µM) | > 50 | 1 (≈ 1.14 µM) | > 50 | 2 (≈ 2.29 µM) | 0.015 (≈ 0.0171 µM) | 2 (≈ 2.29 µM)
15 | CC[C@H]1OC(=O)[C@H](C)[C@@H](OC2CC(C)(OC)C(O)C(C)O2)[C@H](C)[C@@H](OC2OC(C)CC(N(C)C)C2O)[C@](C)(O)C[C@@H](C)[C@H](NCCC(C)CCCC(C)(C)OC)[C@H](C)[C@@H](O)[C@]1(C)O (some centres not stated) | 0.015 (≈ 0.0166 µM) | 25 | 0.5 (≈ 0.552 µM) | 24 | 0.25 (≈ 0.276 µM) | > 46 | 1 (≈ 1.1 µM) | – | 1 (≈ 1.1 µM)
16 | CC[C@H]1OC(=O)[C@H](C)[C@@H](OC2CC(C)(OC)C(O)C(C)O2)[C@H](C)[C@@H](OC2OC(C)CC(N(C)C)C2O)[C@](C)(O)C[C@@H](C)[C@H](N(C)C)[C@H](C)[C@@H](O)[C@]1(C)O (some centres not stated) | 0.25 (≈ 0.328 µM) | 22 | 4 (≈ 5.24 µM) | 44 | 2 (≈ 2.62 µM) | > 44 | 2 (≈ 2.62 µM) | – | 2 (≈ 2.62 µM)
17 | CC[C@H]1OC(=O)[C@H](C)[C@@H](OC2CC(C)(OC)C(O)C(C)O2)[C@H](C)[C@@H](OC2OC(C)CC(N(C)C)C2O)[C@](C)(O)C[C@@H](C)[C@H](N(C)C(C)C)[C@H](C)[C@@H](O)[C@]1(C)O (some centres not stated) | 0.5 (≈ 0.632 µM) | – | 8 (≈ 10.1 µM) | – | 8 (≈ 10.1 µM) | – | 32 (≈ 40.5 µM) | 0.5 (≈ 0.632 µM) | 32 (≈ 40.5 µM)
18 | CCCCCCCCCCCCN[C@@H]1[C@H](C)[C@@H](O)[C@](C)(O)[C@@H](CC)OC(=O)[C@H](C)[C@@H](OC2CC(C)(OC)C(O)C(C)O2)[C@H](C)[C@@H](OC2OC(C)CC(N(C)C)C2O)[C@](C)(O)C[C@H]1C (some centres not stated) | 0.5 (≈ 0.554 µM) | > 50 | 4 (≈ 4.43 µM) | > 50 | 4 (≈ 4.43 µM) | > 45 | – | 0.06 (≈ 0.0664 µM) | –
19 | CC[C@H]1OC(=O)[C@H](C)[C@@H](OC2CC(C)(OC)C(O)C(C)O2)[C@H](C)[C@@H](OC2OC(C)CC(N(C)C)C2O)[C@](C)(O)C[C@@H](C)C(=O)[C@H](C)[C@@H](O)[C@H]1C (some centres not stated) | 0.03 (≈ 0.0418 µM) | – | 0.25 (≈ 0.348 µM) | – | 0.25 (≈ 0.348 µM) | – | 4 (≈ 5.57 µM) | – | –
